# Source: the RNAGym collection of RNA variant scans (doi:10.1038/s41586-018-0170-7)
# B1: tRNA (parent)
# chain: GUUCCGUUGGCGUAAUGGUAACGCGUCUCCCUCCUAAGGAGAAGACUGCGGGUUCGAGUCCCGUACGGAACG
# Variants of: B1
# Experiment: yeast fitness, log relative to wild type (ln ratio); higher = fitter; tRNA-Arg(CCU), competitive growth, 37 C, 1 M NaCl
# Outline: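 A combinatorial tRNA-Arg(CCU) variant library was carried on a HIS3 centromeric plasmid in BY4742 lacking the chromosomal gene, from two independent transformations. Pools grew 4 generations in SC-HIS at 30 °C, then ~6.5 generations (~26.5 h) in SC-HIS 1M NaCl at 37 °C, with three outputs per input. Variants were counted by 125 bp paired-end Illumina sequencing. Fitness is ln of each genotype's generations (OD-scaled log2 output/input frequency, inverse-variance weighted across replicates) over the wild-type's.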
row,Variant,yeast fitness (ln)
1,G1A C27U A43C C46U C66A A69G A70G,-0.189
2,U2C G6A C27U A43C C46U C66U A69G A70U C71U,-0.32
3,U2G G6U A43C C46U A70G,-0.138
4,U2G G6A A69G A70G,-0.139
5,G1A U2G C46U C66U,-0.0764
6,G1A U2G C27U A43C A70G,-0.176
7,G6A A43C C46U C66A A70G,-0.144
8,U2C G6U C27U C46U C66U A70U,-0.132
9,G1A C27U A43C C66U A69G A70U,-0.325
10,G6U A43C A70G,-0.296
11,U2C C27U A43C C46U C66U A69G A70G,-0.303
12,G6A A43C C46U A69G A70U,-0.124
13,C46U C66U A69G,-0.104
14,G1A U2C G6A A43C C46U C66U C71U,-0.246
15,C27U A43C C46U A69G A70U,-0.0621
16,G1A C27U C46U C66U A69G A70U,-0.286
17,A43C C46U C66A A70U,-0.0196
18,G6U C46U A69G A70G,-0.158
19,G1A U2G A43C C46U A69G,-0.0712
20,C66U A69G A70G C71U,-0.106
21,U2G G6A C27U A43C C46U C66A A70U,-0.115

row,Variant,yeast fitness (ln)
1,G1A G6U C27U A43C C46U A69G A70U C71U,-0.475
2,U2C A43C C66U A69G A70U,-0.263
3,U2C A43C C46U C66U A69G A70U C71U,-0.39
4,G1A G6A C46U A69G A70U C71U,-0.256
5,G1A G6U C27U A43C C46U C66U A69G A70U C71U,-0.565
6,U2C G6U A69G A70G,-0.133
7,U2C C46U A69G A70U,-0.0822
8,U2C G6A C46U C66A A70G C71U,-0.142
9,U2C C27U A43C C46U C66A C71U,-0.132
10,U2G C27U A69G A70U C71U,-0.518
11,G1A U2C G6U C27U A43C C66A A69G A70G C71U,-0.272
12,G6A C27U C46U C66U A69G A70G,-0.213
13,U2C G6U C46U C66A,-0.0276
14,G6A C27U A43C C66A A69G A70G C71U,-0.262
15,U2G G6U C27U C46U C66U A70U C71U,-0.312
16,A43C C46U C66U C71U,-0.115
17,G1A U2C G6A C27U C46U A70U,-0.0702
18,U2C A70G C71U,-0.013
19,G1A U2C C27U A43C C46U C66A C71U,-0.24
20,U2G G6U C27U A43C C66A A69G A70U C71U,-0.382
21,G1A G6A C27U C46U C66U,-0.421

row,Variant,yeast fitness (ln)
1,G1A U2C G6U C27U C46U A69G A70G,-0.176
2,U2C C27U C46U A70G,-0.0268
3,G1A U2C G6U A43C C46U A70U,-0.0463
4,G1A C46U C66U A69G A70U,-0.162
5,U2G G6U C27U A43C C46U C66A C71U,-0.363
6,G6U C27U A43C C66A A70G C71U,-0.217
7,U2C G6U C27U A43C C66U A70G C71U,-0.313
8,U2C G6A C27U A43C C66U A69G A70G C71U,-0.293
9,C27U A43C C46U A70G C71U,-0.209
10,G1A C27U A43C C66U C71U,-0.437
11,U2G C46U A69G A70U,0.00211
12,U2G G6U C66U A69G A70U C71U,-0.421
13,G6U C27U A43C C66U A69G A70G,-0.528
14,G6U C27U A43C C66U A69G A70U,-0.349
15,G1A U2C G6U C27U,-0.0816
16,G1A U2C G6A C46U C66A A70U C71U,-0.102
17,G6A A43C C46U C66U A70G,-0.0403
18,G1A C27U C66A A69G A70U,-0.19
19,U2G C27U C46U A70U,-0.00918
20,G1A U2G G6U C27U C66U A70U C71U,-0.434
21,U2G G6A C27U A43C A69G A70U C71U,-0.502

row,Variant,yeast fitness (ln)
1,U2C G6A A43C C66U A69G A70G,-0.0192
2,U2G G6U C27U A43C A69G A70G,-0.322
3,U2G G6U C27U A43C A69G A70U,-0.315
4,U2G G6U A43C C46U A69G A70U C71U,-0.426
5,U2C G6A C27U C46U C66U A69G A70G C71U,-0.0479
6,G1A U2G C27U A43C A70U C71U,-0.167
7,C27U A69G A70G,-0.0809
8,G1A U2G C27U C66U,-0.174
9,G1A G6A C46U C66U C71U,0.000947
10,G1A U2C C46U C66U A69G A70G,-0.127
11,U2G C27U A43C C46U C66U A70G,-0.161
12,G1A U2G C27U C66U A69G A70U C71U,-0.511
13,G1A U2G G6A C27U C46U C66A A69G A70G C71U,-0.317
14,U2C G6A A43C A69G A70G C71U,-0.153
15,G1A U2C G6U C66A A70G C71U,-0.0113
16,G1A G6A A43C A70U C71U,-0.218
17,G1A C66U A69G A70U,-0.174
18,G1A U2G C27U C66A A69G A70U C71U,-0.342
19,U2C G6A A43C C46U A69G A70U C71U,-0.399
20,G1A C27U C66U A70G,-0.176
